Source: ChEMBL document CHEMBL1921743, “Design, synthesis, biophysical and biological studies of trisubstituted naphthalimides as G-quadruplex ligands” (Bioorg Med Chem, 2011)
Calls of active or inactive are those of the source. No cut-off for these calls is given here.

Assays:
[1] = test system: Nucleic Acid; assay: Binding affinity to human telomeric AGGG(TTAGGG)3 quadruplex assessed as fluorescence quenching at 10 uM after 3 mins by fluorescence titration method; assay type: nucleic-acid assay
Procedure, shortened: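 Ligand held at 10 µM (final 2% DMSO) in K-phosphate/70 mM KCl buffer, pH 7.0, 25 °C, titrated with 100–160 µM annealed quadruplex in 5–10 µL additions, ≥3 min equilibration each. Emission recorded 400–600 nm. Fraction free ligand from the change in emission maximum, plotted against quadruplex concentration and fitted for Kb and n; ≥3 experiments.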

[2] = test system: Nucleic Acid; assay: Binding affinity to human telomeric AGGG(TTAGGG)3 quadruplex in first binding event at 480 to 640 uM every 300 to 400 secs at pH 7 by isothermal titration calorimetry analysis; assay type: nucleic-acid assay
Procedure, shortened: (§1)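 Isothermal titration calorimetry at 25 °C, pH 7.0 (20 mM K phosphate, 70 mM KCl, 0.1 mM EDTA). Quadruplex annealed 90 °C for 5 min, slow-cooled, held 24 h at 4 °C, used at 30–40 µM. Ligand 480–640 µM, 5–10 µL injections every 300/400 s, 25–50 injections. First injection discarded; dilution heat subtracted; multiple-sites fit gives Kb for each sequential event.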

[3] = test system: Nucleic Acid; assay: Binding affinity to human telomeric AGGG(TTAGGG)3 quadruplex in second binding event at 480 to 640 uM every 300 to 400 secs at pH 7 by isothermal titration calorimetry method; assay type: nucleic-acid assay; procedure, shortened: as §1
[4] = test system: Nucleic Acid; assay: Binding affinity to satellite DNA by UV titration method method; assay type: nucleic-acid assay
[5] = test system: Nucleic Acid; assay: Binding affinity to human telomeric AGGG(TTAGGG)3 quadruplex after 4 secs by circular dichroism spectroscopy analysis; assay type: nucleic-acid assay
[6] = test system: Nucleic Acid; assay: Binding affinity to human telomeric AGGG(TTAGGG)3 quadruplex assessed as melting temperature at 1:1 compound to DNA ratio at pH 7 by UV-visible spectrophotometer analysis; assay type: nucleic-acid assay
Procedure, shortened: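 UV melting of 25 µM annealed quadruplex alone or with ligand at 1:1 or 2:1 ligand/DNA, pH 7.0 K-phosphate/KCl buffer. Absorbance at 295 nm, 20–85 °C, heating at 0.5 °C/min, 1 mm path. Tm taken as mean ± SD of at least three runs.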

[7] = target: Telomerase reverse transcriptase (Homo sapiens) (UniProt O14746); assay: Inhibition of telomerase in human A549 cells after 72 hrs by ELISA based TRAP assay; assay type: cell-based
Procedure, shortened: (§2)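 A549 cells exposed to compound at several concentrations for 72 h. Extracts (1–3 × 10^5 cell equivalents) run in a TRAP PCR-ELISA: P1-TS extension 20 min at 25 °C, then 30 PCR cycles, with an internal standard. Telomerase activity comes from elongation products; Taq activity from internal-standard amplification. Heat-inactivated extract serves as negative control. Triplicates, mean ± SEM, paired t-test.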

[8] = target: Telomerase reverse transcriptase (Homo sapiens) (UniProt O14746); assay: Inhibition of telomerase in human A549 cells at 5 uM after 72 hrs by ELISA based TRAP assay; assay type: cell-based; procedure, shortened: as §2
[9] = target: DNA polymerase I, thermostable (Thermus aquaticus) (UniProt P19821); assay: Inhibition of Thermus aquaticus taq polymerase at 10 to 100 uM after 72 hrs by ELISA based TRAP assay; procedure, shortened: as §2
[10] = test system: M14; assay: Cytotoxicity against human M14 cells after 5 days by MTT assay; assay type: functional, cell-based; details: for IC50: M14, 120 h
Procedure, shortened: (§3)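 Cells kept in RPMI-1640 with 10% FCS, 2 mM glutamine and gentamycin, 37 °C, 5% CO2. Seeded at 1000–3000/well, attached 24 h, then given 0.1–100 µM drug for 5 days; 0.2% DMSO controls. MTT added for 4 h, formazan dissolved in acidified isopropanol, A570 read. Eight replicates per point. IC50 read graphically from growth curves; mean ± SD of three experiments.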

[11] = test system: A549; assay: Cytotoxicity against human A549 cells after 5 days by MTT assay; assay type: functional, cell-based; details: for IC50: A549, 120 h; procedure, shortened: as §3
[12] = test system: NIH3T3; assay: Cytotoxicity against mouse NIH/3T3 cells after 5 days by MTT assay; assay type: cell-based; details: NIH3T3, 120 h
Procedure, shortened: (§4)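 Mouse embryo fibroblasts grown with bovine calf serum in place of fetal serum. Plated at 1000–3000/well, attached 24 h, then exposed to 0.1–100 µM drug at 37 °C for 5 days alongside 0.2% DMSO controls. MTT for 4 h, acidified isopropanol, A570 read. Eight replicates per point; IC50 taken graphically, mean ± SD of three experiments.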

[13] = target: Telomerase reverse transcriptase (Homo sapiens) (UniProt O14746); assay: Inhibition of telomerase in human A549 cells at 0.05 to 100 uM after 72 hrs by ELISA based TRAP assay; assay type: cell-based; procedure, shortened: as §2
[14] = target: DNA polymerase I, thermostable (Thermus aquaticus) (UniProt P19821); assay: Inhibition of Thermus aquaticus taq polymerase at 0.5 to 100 uM after 72 hrs by ELISA based TRAP assay; procedure, shortened: as §2
[15] = test system: Nucleic Acid; assay: Binding affinity to duplex DNA d(CGCGAATTCGCG)2 duplex at pH 7 by isothermal titration calorimetry method; assay type: nucleic-acid assay
Procedure, shortened: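 ITC at 298 K. Ligand dissolved in the DNA buffer (20 mM potassium phosphate, 70 mM KCl, 0.1 mM EDTA, pH 7.0). 480–640 µM ligand injected in 5–10 µL aliquots into 30–40 µM annealed duplex every 300 or 400 s, 25–50 injections, stirring 150 rpm. Heats corrected for ligand dilution; isotherms fitted for Kb, ΔH and n.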

[16] = test system: NIH3T3; assay: Cytotoxicity against mouse NIH/3T3 cells assessed as growth inhibition at 0.1 to 100 uM after 5 days by MTT assay; assay type: cell-based; details: nih3t3, 120 h; procedure, shortened: as §4
[17] = target: DNA polymerase I, thermostable (Thermus aquaticus) (UniProt P19821); assay: Inhibition of Thermus aquaticus taq polymerase at 0.1 to 50 uM after 72 hrs by ELISA based TRAP assay; procedure, shortened: as §2

Sequence of Telomerase reverse transcriptase (Homo sapiens) (O14746 whole entry): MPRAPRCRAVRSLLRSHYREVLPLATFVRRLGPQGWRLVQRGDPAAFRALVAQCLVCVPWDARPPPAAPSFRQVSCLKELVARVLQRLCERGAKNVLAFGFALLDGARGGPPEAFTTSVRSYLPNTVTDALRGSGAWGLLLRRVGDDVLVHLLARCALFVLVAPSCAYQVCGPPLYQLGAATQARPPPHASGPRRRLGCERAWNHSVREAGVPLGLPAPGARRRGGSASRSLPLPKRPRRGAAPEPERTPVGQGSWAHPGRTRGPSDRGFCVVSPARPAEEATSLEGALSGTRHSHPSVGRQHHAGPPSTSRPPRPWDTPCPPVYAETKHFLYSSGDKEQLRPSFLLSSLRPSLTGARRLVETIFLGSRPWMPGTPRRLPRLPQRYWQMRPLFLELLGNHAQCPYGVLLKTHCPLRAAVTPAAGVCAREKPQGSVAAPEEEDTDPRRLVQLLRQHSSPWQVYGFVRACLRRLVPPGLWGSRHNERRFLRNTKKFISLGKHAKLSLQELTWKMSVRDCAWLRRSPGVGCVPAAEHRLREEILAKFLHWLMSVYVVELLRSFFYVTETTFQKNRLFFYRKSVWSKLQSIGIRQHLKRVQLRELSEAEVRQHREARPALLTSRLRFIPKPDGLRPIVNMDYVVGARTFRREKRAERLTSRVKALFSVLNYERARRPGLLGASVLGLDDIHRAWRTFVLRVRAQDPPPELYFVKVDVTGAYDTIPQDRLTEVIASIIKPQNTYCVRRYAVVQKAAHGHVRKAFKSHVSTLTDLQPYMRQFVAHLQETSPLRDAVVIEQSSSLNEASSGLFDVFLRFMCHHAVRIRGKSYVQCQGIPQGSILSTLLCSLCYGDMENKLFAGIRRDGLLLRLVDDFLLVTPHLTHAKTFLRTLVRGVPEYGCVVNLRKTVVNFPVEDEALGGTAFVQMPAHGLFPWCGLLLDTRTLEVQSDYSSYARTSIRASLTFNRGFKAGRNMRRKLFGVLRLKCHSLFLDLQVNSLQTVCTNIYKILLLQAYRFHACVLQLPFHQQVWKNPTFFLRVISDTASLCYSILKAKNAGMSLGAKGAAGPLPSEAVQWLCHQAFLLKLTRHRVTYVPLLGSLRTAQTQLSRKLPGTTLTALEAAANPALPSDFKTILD
Sequence of DNA polymerase I, thermostable (Thermus aquaticus) (P19821 whole entry): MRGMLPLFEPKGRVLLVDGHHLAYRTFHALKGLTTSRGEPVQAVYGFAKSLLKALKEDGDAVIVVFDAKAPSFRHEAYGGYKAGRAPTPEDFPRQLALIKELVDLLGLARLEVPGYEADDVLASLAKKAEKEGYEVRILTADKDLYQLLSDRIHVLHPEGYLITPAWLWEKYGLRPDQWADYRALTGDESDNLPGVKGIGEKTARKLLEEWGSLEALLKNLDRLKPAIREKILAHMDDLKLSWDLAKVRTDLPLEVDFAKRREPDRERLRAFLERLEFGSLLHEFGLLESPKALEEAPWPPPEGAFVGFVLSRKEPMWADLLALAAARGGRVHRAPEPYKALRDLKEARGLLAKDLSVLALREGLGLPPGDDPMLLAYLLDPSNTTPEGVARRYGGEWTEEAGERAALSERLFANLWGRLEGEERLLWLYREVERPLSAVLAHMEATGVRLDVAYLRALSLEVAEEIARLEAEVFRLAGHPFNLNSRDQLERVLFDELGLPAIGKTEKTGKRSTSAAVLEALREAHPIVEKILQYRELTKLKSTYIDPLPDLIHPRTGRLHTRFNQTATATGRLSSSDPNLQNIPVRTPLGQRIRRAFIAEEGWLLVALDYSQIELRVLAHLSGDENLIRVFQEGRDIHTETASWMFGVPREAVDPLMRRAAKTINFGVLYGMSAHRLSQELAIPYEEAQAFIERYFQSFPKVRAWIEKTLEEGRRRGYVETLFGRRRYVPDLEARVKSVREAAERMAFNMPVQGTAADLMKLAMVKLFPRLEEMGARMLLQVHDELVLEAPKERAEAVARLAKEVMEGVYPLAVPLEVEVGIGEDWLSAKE

Compound | Kb [1] | Kb [2] | Activity [5] | Tm [6] | inhibition [7] | growth inhibition (GI) [10] | IC50 [10] | growth inhibition (GI) [11] | IC50 [11] | further results
CN(C)CCN1C(=O)c2cc(NC(=O)CCN3CCCC3)cc3cc(NC(=O)CCN4CCCC4)cc(c23)C1=O | 6 ×10⁵ /M | – | – | – | – | – | – | – | – | –
O=C(CCN1CCCC1)Nc1cc2c3c(cc(NC(=O)CCN4CCCC4)cc3c1)C(=O)N(CCN1CCN(C(=O)CCN3CCCC3)CC1)C2=O | 7 ×10⁵ /M | – | – | – | – | – | – | – | – | –
O=C(CCN1CCCC1)Nc1cc2c3c(cc(NC(=O)CCN4CCCC4)cc3c1)C(=O)N(CCCN1CCN(C(=O)CCN3CCCC3)CC1)C2=O | 9 ×10⁵ /M | – | – | – | – | – | – | – | – | –
O=C(CCN1CCCC1)Nc1cc2c3c(cc(NC(=O)CCN4CCCC4)cc3c1)C(=O)N(CCCN1CCOCC1)C2=O | 10 ×10⁵ /M | 4 ×10⁵ /M | Active | 60 °C | Dose-dependent effect | Dose-dependent effect | 34.7 µM | Dose-dependent effect | 40.3 µM | IC50 [12]: 4.6 µM; inhibition [13]: Active; inhibition [14]: Active

Continued, in another order:

Kb [1] | Kb [2] | Activity [5] | Tm [6] | inhibition [7] | Compound | growth inhibition (GI) [10] | IC50 [10] | growth inhibition (GI) [11] | IC50 [11] | further results
9 ×10⁵ /M | – | – | – | – | O=C(CCN1CCCC1)Nc1cc2c3c(cc(NC(=O)CCN4CCCC4)cc3c1)C(=O)N(CCN1CCCCC1)C2=O | – | – | – | – | –
24 ×10⁵ /M | 5 ×10⁷ /M | Active | 60 °C | Dose-dependent effect | O=C(CCN1CCCC1)Nc1cc2c3c(cc(NC(=O)CCN4CCCC4)cc3c1)C(=O)N(CCCN1CCCCC1)C2=O | Dose-dependent effect | 8 µM | Dose-dependent effect | 9.9 µM | Kb [3]: 6 ×10⁵ /M; Activity [4]: inactive; inhibition [8]: 26%; inhibition [9]: Active; IC50 [12]: 43.3 µM
12 ×10⁵ /M | – | – | – | – | O=C(CCN1CCCC1)Nc1cc2c3c(cc(NC(=O)CCN4CCCC4)cc3c1)C(=O)N(CCN1CCCC1)C2=O | – | – | – | – | –
30 ×10⁵ /M | 2 ×10⁷ /M | Active | 60 °C | Dose-dependent effect | O=C(CCN1CCCC1)Nc1cc2c3c(cc(NC(=O)CCN4CCCC4)cc3c1)C(=O)N(CCCN1CCCC1)C2=O | Dose-dependent effect | 1.5 µM | Dose-dependent effect | 5.2 µM | Kb [3]: 5 ×10⁵ /M; Activity [4]: inactive; Kb [15]: 5 ×10⁵ /M; inhibition [8]: 50%; Activity [16]: Non-toxic; inhibition [17]: inactive
